Rows were chosen to be rich in hits. Some 1.5% of all compounds tested hit in one or more screens of this group.
CendR NRP1 mod – modulators of CendR peptide binding to NRP-1, primary screen, biochemical, fluorescence polarization, uHTS. Neuropilin-1 (Homo sapiens), O14786. FAM-RPARPAR peptide binding to NRP-1. inhibition, % at 25 µM. hit rate 0.85% among 360,000. AID 602438, 2012;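 active = inhibition or corrected inhibition above about 18%, plus a signal ratio from 0.5 to 1.5, limit read from the data, passing the limit was not always enough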
Target sequence (O14786 whole entry, looked up): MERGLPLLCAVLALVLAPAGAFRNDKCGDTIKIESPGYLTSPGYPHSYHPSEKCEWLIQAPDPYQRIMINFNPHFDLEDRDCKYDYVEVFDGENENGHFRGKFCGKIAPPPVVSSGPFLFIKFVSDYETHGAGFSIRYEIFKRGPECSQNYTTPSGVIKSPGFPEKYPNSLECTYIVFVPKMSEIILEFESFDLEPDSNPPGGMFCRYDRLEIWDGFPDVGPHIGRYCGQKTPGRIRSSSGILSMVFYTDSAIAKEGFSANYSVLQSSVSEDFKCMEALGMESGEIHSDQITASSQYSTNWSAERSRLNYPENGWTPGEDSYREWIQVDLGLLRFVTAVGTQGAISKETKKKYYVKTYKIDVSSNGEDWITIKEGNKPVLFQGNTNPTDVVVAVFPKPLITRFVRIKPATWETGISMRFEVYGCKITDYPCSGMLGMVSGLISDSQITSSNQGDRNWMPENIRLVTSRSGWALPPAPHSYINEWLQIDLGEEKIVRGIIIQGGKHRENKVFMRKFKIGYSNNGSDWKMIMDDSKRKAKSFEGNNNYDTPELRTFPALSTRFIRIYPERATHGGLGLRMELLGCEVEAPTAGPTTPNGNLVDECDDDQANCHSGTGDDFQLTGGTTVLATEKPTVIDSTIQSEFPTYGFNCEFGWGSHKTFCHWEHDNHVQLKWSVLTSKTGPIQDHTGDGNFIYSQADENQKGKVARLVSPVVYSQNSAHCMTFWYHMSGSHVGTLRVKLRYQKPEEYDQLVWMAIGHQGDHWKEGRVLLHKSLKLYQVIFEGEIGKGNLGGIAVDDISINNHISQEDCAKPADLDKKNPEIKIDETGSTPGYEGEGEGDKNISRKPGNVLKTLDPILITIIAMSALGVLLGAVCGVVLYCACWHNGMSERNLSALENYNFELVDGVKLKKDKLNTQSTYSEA
FID counter – compounds displacing fluorescent DNA intercalator, primary screen, artefact control for HCV NS3 helicase inhibitor project, biochemical, FID fluorescence; DNA fluorescent intercalator displacement; AID 1845, 2009; inhibition, % at 7.9 µM; hit rate 0.17% among 290,000; in the data active = inhibition above about 37%;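 note: higher means more ethidium bromide displaced from hairpin DNA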
HCV core dimer – inhibitors of HCV core protein dimerization, primary screen, biochemical, TR-FRET, high-throughput. inhibition, % at 5 µM. hit rate 0.33% among 300,000. TR-FRET GST/Flag-core106 dimerization, 1536-well;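 active = inhibition above the mean of all tested compounds plus 3 SD, set per screening campaign, cut at about 45% in these data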
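System: GST/Flag-tagged HCV core106 proteins. Incubation: compound-protein-antibody incubation 4 h at 22.5 °C. Technique: HTRF with 340 nm excitation, 617/671 nm emission. Medium: KF-containing HEPES buffer, pH 7.45, DTT, CHAPS, BSA. Read-out: inhibition (%) from 671 over 617 nm ratio. Also added: Eu(K)-anti-GST 90 ng/mL plus XL665-anti-Flag 1 µg/mL.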
MEX-5 binding – MEX-5 zinc finger RNA-binding disruptors – biochemical, C. elegans, fluorescence polarization, MLPCN library, primary screen; activity score (negative = inhibition of binding), % at 10 µM; MEX-5/FITC-TCR2 RNA binding; hits give low values; hit rate 0.38% among 300,000;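 active = inhibition past about -25% in most replicates, and total fluorescence under double the plate's negative control median, limit read from the data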
Numbers stand for hits; . = inactive; / = no result shown; ! = not confirmed by another sample.

SMILES	CendR NRP1 mod	FID counter	HCV core dimer	MEX-5 binding
O=C(NC1CCCCC1)C(c1ccc(C(F)(F)F)cc1)n1c(=O)c(-c2cc3ccccc3[nH]2)nc2ccccc21 (stereo unspecified)	.	/	/	/
CCCCCCCCCCCCCCCC[n+]1cccc2ccccc21	42	.	.	/
Cc1ccc(/C=C/C(=O)OCC(=O)c2ccc3c(c2)NC(=O)CO3)o1	.	/	/	/
CC1CN(C(=O)c2ccccc2NS(=O)(=O)c2ccc(Cl)cc2)CC(C)O1 (stereo unspecified)	19	/	/	/
COc1cccc(CN(C)C(=O)c2cccc(S(=O)(=O)Nc3cccc(C)c3)c2)c1OC	.	/	/	/
CC(Oc1ccc(F)cc1)C(=O)Nc1cccc(S(=O)(=O)N(C)c2ccccc2)c1 (stereo unspecified)	.	/	/	/
Nc1ccc(O)c(-c2nc3ccccc3s2)c1	.	.	82.0	.
Cc1ccc(C)c(N2CCN(C(=O)c3ccc(Cn4c(=S)[nH]c5ccc(N6CCOCC6)cc5c4=O)cc3)CC2)c1	.	.	48	.
Cc1ccc(NC(=O)Nc2cccs2)cc1	.	.	.	.
COc1ccc(-c2oc3c(c2C(=O)OCCO)C(OCCCO)CCC3)cc1 (stereo unspecified)	.	/	/	/
O=C1COc2ccc(C(=O)COC(=O)COc3ccccc3[N+](=O)[O-])cc2N1	25	.	.	.
CCCCNC(=O)c1cc2c(=O)n3cccc(C)c3nc2n(Cc2ccncc2)c1=N	.	.	.	-41
O=C(O)CCCN1C(=O)/C(=C/c2ccc(-c3nc4ccccc4s3)o2)SC1=S	.	.	.	-29
COc1ccc2nc(SCC(=O)Nc3nonc3C)[nH]c2c1	.	.	.	-32
COC(=O)c1ccc2nc(C3CCCCC3)c(Cc3ccc(C)cc3)n2c1	.	/	/	/
COc1ccc(CC(=O)OCC(=O)NC2CC2)cc1	24	/	/	/
CCOC(=O)[C@]12CCC=C1N(CCC1=CCCCC1)C(=O)[C@H](CC(=O)N1CCOCC1)C2	.	/	/	/
Cc1ccc(S(=O)(=O)N(C)C[C@@H]2OCc3cn(nn3)CCCC(=O)N([C@H](C)CO)C[C@H]2C)cc1	.	/	/	/
C/C(=C\c1ccccc1)C(=O)N1CCN(c2cccc(C(F)(F)F)c2)CC1	29	.	.	.
Cc1cc(NC(=O)CCC(=O)NNC(=O)c2ccc(C(C)(C)C)cc2)no1	36	.	.	.
C[C@@H]1CN([C@H](C)CO)C(=O)c2c(c3ccccc3n2C)-c2ccccc2CO[C@H]1CN(C)Cc1ccc(Oc2ccccc2)cc1	.	/	/	/
CC1CCN(Cc2nc(-c3ccccc3)no2)CC1	.	.	.	.
CCC(C(=O)NC1CCCC1)n1c(C2CCCC2)nc2ccccc21 (stereo unspecified)	.	/	/	/
COc1ccc(CNc2nn3c(-c4cccc(C(=O)N(C)C)c4)cnc3s2)cc1	30	/	/	/
C=CCC(C#Cc1ccc(C)cc1)N(CC)CC (stereo unspecified)	29	.	.	.
SMILES	CendR NRP1 mod	FID counter	HCV core dimer	MEX-5 binding
COc1ccccc1C(=O)Nc1ccnn1C1CCN(C)CC1	.	.	.	/
O=C(O)CCNc1ccc(NCCC(=O)O)c2c1C(=O)c1ccccc1C2=O	46	.	.	-55
CCCC#Cc1ccc2c(c1)O[C@@H](CN(C)Cc1ccc3c(c1)OCO3)[C@H](C)CN([C@@H](C)CO)S2(=O)=O	.	/	/	/
COc1ccc(N2CCN(C(=O)COCc3cc(-c4ccc5c(c4)OCO5)on3)CC2)cc1	.	.	.	.
Cc1ccccc1NC(=O)C1Cc2ccccc2CN1C(=O)c1ccco1 (stereo unspecified)	.	.	.	.
CC1(C(=O)NCC2CC2)Cc2c(-c3ccc4c(c3)OCO4)ccnc2O1 (stereo unspecified)	.	/	/	/
COC(=O)Nc1ccc2c(c1)N(C(=O)CCN1CCN3CCCC3C1)c1ccccc1S2 (stereo unspecified)	.	39	.	.
COCCn1c(C)cc(C(=O)COC(=O)c2cc3c(s2)CCC3)c1C	.	.	79	.
O=C1N=C(N2CCCCC2)S/C1=C/C1=Cc2ccccc2OC1	.	.	.	-43
CC1=C(C(=O)OCc2ccccc2)C(c2ccc(C)cc2)NC(=O)N1 (stereo unspecified)	.	/	/	/
COc1ccc(NC(=S)NC2CC3CCC(C2)N3Cc2ccco2)cc1 (stereo unspecified)	21	.	.	.
Cc1ccc(O)c(-c2cc(C(=O)Nc3ccc(S(=O)(=O)Nc4nc(C)cc(C)n4)cc3)[nH]n2)c1	29	.	.	.
CN(C)CCOC(c1ccc(Cl)cc1)c1ccccn1 (stereo unspecified)	21!	.	.	.
CS(=O)(=O)N(CC(=O)Nc1ccc(Br)cc1F)C1CCCCC1	.	.	.	.
COc1ccc(NS(=O)(=O)c2cc(C(=O)N(C)CCc3ccccn3)ccc2Cl)cc1	.	/	/	/
O=c1oc(-c2ccccc2)c(-c2ccccc2)c2ccccc12	.	/	/	/
CC(=O)Nc1cccc(NC(=O)c2ccc3[nH]c(C)c(C)c3c2)c1	.	.	.	.

Source: PubChem BioAssay (several laboratories)
